Converted amounts (≈) assume the structure as drawn.
Experiments:
[1] = system: Mus musculus; experiment: Minimum inhibitory concentration of the subcutaneously administered compound evaluated against Staphylococcus aureus HT-17 strain in mice (SC); type: functional
[2] = system: Mus musculus; experiment: Minimum inhibitory concentration of the subcutaneously administered compound evaluated against […] PW3 strain in mice (SC); type: functional
[3] = system: Mus musculus; experiment: Minimum inhibitory concentration of the subcutaneously administered compound evaluated against Staphylococcus aureus GO3 strain in mice (SC); type: functional
[4] = system: Mus musculus; experiment: Protective dose of orally administered compound against intraperitoneally-induced septicaemia model ( vancomycin resistant Enterococci faecium D3HM3 strain) in murine; type: functional; conditions: po, read-out: PD50
Procedure, shortened: (§1)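 PD50 was measured in a murine septicaemia model, with infection induced intraperitoneally with the named Gram-positive strain. Test compound was given orally and the PD50 was calculated by the probit method.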

[5] = system: Mus musculus; experiment: Protective dose of orally administered compound against intraperitoneally-induced septicaemia model ( vancomycin resistant Enterococci faecium D3HM4 strain) in murine; type: functional; conditions: po, read-out: PD50; procedure, shortened: as §1
[6] = system: Mus musculus; experiment: Protective dose of orally administered compound against intraperitoneally-induced septicaemia model ( vancomycin resistant Enterococci faecium D3HT12 strain) in murine; type: functional; conditions: po, read-out: PD50; procedure, shortened: as §1
[7] = system: Mus musculus; experiment: Protective dose of orally administered compound against intraperitoneally-induced septicaemia model (Enterococci faecium D3HT7 strain) in murine; type: functional; conditions: po, read-out: PD50
[8] = system: Mus musculus; experiment: Protective dose of subcutaneously administered compound against intraperitoneally-induced septicaemia model (Staphylococcus aureus GO3) in murine; type: functional; conditions: sc, read-out: PD50
Procedure, shortened: (§2)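 Murine septicaemia was induced by intraperitoneal infection, and the compound was given subcutaneously. PD50 was derived by probit analysis.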

[9] = system: Mus musculus; experiment: Protective dose of subcutaneously administered compound against intraperitoneally-induced septicaemia model (Staphylococcus aureus HT-17) in murine; type: functional; conditions: sc, read-out: PD50; procedure, shortened: as §2
[10] = system: Mus musculus; experiment: Protective dose of subcutaneously administered compound against intraperitoneally-induced septicaemia model ([…] PW3 strain) in murine; type: functional; conditions: sc, read-out: PD50; procedure, shortened: as §2
[11] = system: Mus musculus; experiment: Protective dose of orally administered compound against intraperitoneally-induced septicaemia model (Enterococci faecalis D2HT6 strain) in murine; type: functional; conditions: po, read-out: PD50; procedure, shortened: as §1
[12] = system: Enterococcus faecium; experiment: Tested for in vitro antibacterial activity against Enterococcus faecium 02D31P2 vancomycin teicoplanin erythromycin resistance phenotype; type: functional
[13] = system: Staphylococcus aureus; experiment: IC50 was determined for gyrase B of Staphylococcus aureus against novobiocin (0.5 mg/mL) as reference; IC50nov/IC50comp
[14] = system: Staphylococcus epidermidis; experiment: Tested for in vitro antibacterial activity against Staphylococcus epidermidis 012GO42 oxacillin resistance phenotype; type: functional
[15] = system: Staphylococcus aureus; experiment: Tested for in vitro antibacterial activity against Staphylococcus aureus 011 HT3 phenotype; type: functional
[16] = system: Streptococcus pyogenes; experiment: Tested for in vitro antibacterial activity against Streptococcus pyogenes O2A1UC1 phenotype; type: functional
[17] = system: Staphylococcus aureus; experiment: Tested for in vitro antibacterial activity against Staphylococcus aureus 011 HT1 novobiocin resistance phenotype; type: functional
[18] = system: Staphylococcus aureus; experiment: Tested for in vitro antibacterial activity against Staphylococcus aureus 011 GO64 ofloxacin oxacillin erythromycin resistance phenotype; type: functional

Compound | MIC [1] [µg/mL] | MIC [2] [µg/mL] | MIC [3] [µg/mL] | ED50 [4] [mg/kg] | ED50 [5] [mg/kg] | ED50 [6] [mg/kg] | ED50 [7] [mg/kg] | ED50 [8] [mg/kg] | ED50 [9] [mg/kg] | ED50 [10] [mg/kg] | ED50 [11] [mg/kg] | MIC [12] [µg/mL] | Ratio [13] | MIC [14] [µg/mL] | MIC [15] [µg/mL] | MIC [16] [µg/mL] | MIC [17] [µg/mL] | MIC [18] [µg/mL]
CC(=O)NC[C@H]1CN(c2ccc(N3CCOCC3)c(F)c2)C(=O)O1 [LINEZOLID] | 1.2 (≈ 3.56 µM) | 1.2 (≈ 3.56 µM) | 2.5 (≈ 7.41 µM) | 2.1 | 8.6 | 1.8 | 2.4 | 8.7 | 5.8 | 3 | 4.2 |  |  |  |  |  |  | 
C#CCONC(=O)O[C@H]1[C@@H](O)[C@H](Oc2ccc3c(O)c(/C(C)=N/OC)c(=O)oc3c2C)O[C@@](C)(CC)[C@@H]1OC |  |  |  |  |  |  |  |  |  |  |  | 0.15 (≈ 0.273 µM) | 11.1 | < 0.04 | < 0.04 | 0.08 (≈ 0.146 µM) | 0.3 (≈ 0.547 µM) | 
C#CCONC(=O)O[C@H]1[C@@H](O)[C@H](Oc2ccc3c(=O)c(/C(C)=N/OC)c(O)oc3c2C)OC(C)(C)[C@@H]1OC |  |  |  |  |  |  |  |  |  |  |  | 2.5 (≈ 4.68 µM) | 12.5 | 0.08 (≈ 0.15 µM) | 0.16 (≈ 0.299 µM) | 0.6 (≈ 1.12 µM) | 5 (≈ 9.35 µM) | 0.16 (≈ 0.299 µM)

— ChEMBL document CHEMBL1133253, “Improved antibacterial activities of coumarin antibiotics bearing 5',5'-dialkylnoviose: biological activity of RU79115” (Bioorg Med Chem Lett, 2000)
